Measured values from ChEMBL document CHEMBL1151442, “Genetic and phenotypic identification of fusidic acid-resistant mutants with the small-colony-variant phenotype in Staphylococcus aureus” (2007).
≈ marks a conversion by molar mass, not a printed value.

Legend:
Format in all cases: functional
[1] = system: Staphylococcus aureus; assay: Ratio of MIC for kanamycin-resistant Staphylococcus aureus harboring mutations in FusA gene to MIC for wild type kanamycin-susceptible Staphylococcus aureus AH001
[2] = system: Staphylococcus aureus; assay: Antibacterial activity against kanamycin-resistant and fusidic acid-susceptible Staphylococcus aureus AH296 harboring Gly664Ala mutation in fusA gene after 18 to 24 hrs by Etest strip assay
Outline: (§1)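 Etest MIC: a single colony was suspended in 0.9% NaCl to 0.5 McFarland and swabbed over Mueller-Hinton agar. The strip was applied and plates were incubated at 37°C for 18 to 24 h until an SCV lawn grew.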

[3] = system: Staphylococcus aureus; assay: Antibacterial activity against fusidic acid-resistant Staphylococcus aureus AH207 harboring Thr385Asn mutation in fusA gene after 18 to 24 hrs by Etest strip assay
Outline: (§2)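 Mutants of lab strain 8325-4 were selected on LA with FA 2 μg/ml for 48 h at 37°C and purified on selective medium. For the MIC, one colony was suspended in 0.9% NaCl to 0.5 McFarland and swabbed onto Mueller-Hinton agar. An Etest strip was applied and plates were incubated at 37°C for 18–24 h until the lawn was evident.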

[4] = system: Staphylococcus aureus; assay: Antibacterial activity against fusidic acid-resistant Staphylococcus aureus AH193 harboring TAA stop codon at nucleotide 299 in rplF gene after 18 to 24 hrs by Etest strip assay; outline: as §2
[5] = system: Staphylococcus aureus; assay: Antibacterial activity against kanamycin-resistant Staphylococcus aureus AH330 (SCV-2) harboring -1 frameshift mutation at nucleotide 423 in rplF gene after 18 to 24 hrs by Etest strip assay
Outline: (§3)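 SCVs of a Rifr 8325-4 derivative were selected on LA with KAN at 8, 16 or 24 μg/ml for 48 h at 37°C. They were purified at the same KAN level and screened on LA plus FA 1 μg/ml.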

[6] = system: Staphylococcus aureus; assay: Antibacterial activity against kanamycin-resistant Staphylococcus aureus AH386 (SCV-58) harboring -1 frameshift mutation at nucleotide 90 in rplF gene after 18 to 24 hrs by Etest strip assay; outline: as §3
[7] = system: Staphylococcus aureus; assay: Antibacterial activity against kanamycin-resistant and fusidic acid-susceptible Staphylococcus aureus AH297 harboring Ser660Pro mutation in fusA gene after 18 to 24 hrs by Etest strip assay; outline: as §1
[8] = system: Staphylococcus aureus; assay: Antibacterial activity against stationary-phase rifampin-resistant Staphylococcus aureus 8325-4 culture assessed as number of viable colonies at 8 ug/ ml after 48 hrs
Outline: (§4)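 Twenty independent stationary-phase overnight LB cultures of the Rifr 8325-4 derivative were made; 108 cells from each were spread on LA with kanamycin at 8, 16 or 24 μg/ml. Plates were incubated 48 h at 37°C so that slow-growing variants could form visible colonies, and Kanr colonies were counted.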

[9] = system: Staphylococcus aureus; assay: Antibacterial activity against stationary-phase rifampin-resistant Staphylococcus aureus 8325-4 culture assessed as number of viable colonies at 16 ug/ ml after 48 hrs; outline: as §4
[10] = system: Staphylococcus aureus; assay: Antibacterial activity against stationary-phase rifampin-resistant Staphylococcus aureus 8325-4 culture assessed as number of viable colonies at 24 ug/ ml after 48 hrs; outline: as §4

Row | SMILES | fold change (FC) [1] | MIC [2] [µg/mL] | MIC [3] [µg/mL] | MIC [4] [µg/mL] | MIC [5] [µg/mL] | MIC [6] [µg/mL] | MIC [7] [µg/mL] | Activity [8] | Activity [9] | Activity [10]
1 | CC(=O)O[C@H]1C[C@@]2(C)[C@@H](C[C@@H](O)[C@H]3[C@@]4(C)CC[C@@H](O)[C@@H](C)[C@@H]4CC[C@@]32C)/C1=C(\CCC=C(C)C)C(=O)O [FUSIDIC ACID] | 32 | 3 (≈ 5.81 µM) | 4 (≈ 7.74 µM) | 4 (≈ 7.74 µM) | 12 | 24 | 2 (≈ 3.87 µM) | – | – | –
2 | NC[C@H]1O[C@H](O[C@H]2[C@H](O)[C@@H](O[C@H]3O[C@H](CO)[C@@H](O)[C@H](N)[C@H]3O)[C@H](N)C[C@@H]2N)[C@H](O)[C@@H](O)[C@@H]1O [KANAMYCIN] | 3 | 16 (≈ 33 µM) | 3 (≈ 6.19 µM) | 8 (≈ 16.5 µM) | 128 | 256 | 24 (≈ 49.5 µM) | 1000 | 200 | 30
3 | CN[C@@H]1[C@H](O[C@H]2[C@H](O[C@H]3[C@H](O)[C@@H](O)[C@H](N=C(N)N)[C@@H](O)[C@@H]3N=C(N)N)O[C@@H](C)[C@]2(O)C=O)O[C@@H](CO)[C@H](O)[C@H]1O [STREPTOMYCIN] | 3 | 8 (≈ 13.8 µM) | 12 (≈ 20.6 µM) | 24 (≈ 41.3 µM) | 96 | 96 | – | – | – | –
